From ChEMBL document CHEMBL1136355, “Benzyl vinylogous amide substituted aryldihydropyridazinones and aryldimethylpyrazolones as potent and selective PDE3B inhibitors” (Bioorg Med Chem Lett, 2003)
pIC50: −log10 of the molar value.

Columns and labels:
[1] = target: cGMP-inhibited 3',5'-cyclic phosphodiesterase 3B (Homo sapiens, UniProt Q13370); test: Inhibitory concentration required to inhibit human phosphodiesterase 3B expressed in Escherichia coli
Method in brief: (§1)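 PDE3A and PDE3B made in E. coli BL21(DE3) pLysS after IPTG induction. Soluble extract ammonium sulfate-precipitated (50% saturation), dialysed, partially purified on DEAE Sepharose with a 70–250 mM NaCl gradient. IC50 is the mean of two or more experiments.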

[2] = target: cGMP-inhibited 3',5'-cyclic phosphodiesterase 3A (Homo sapiens, UniProt Q14432); test: Inhibitory concentration required to inhibit human phosphodiesterase 3A expressed in Escherichia coli; method in brief: as §1
[3] = target: Phosphodiesterase 3 (Homo sapiens) (UniProt Q14432+Q13370); test: Relative inhibition of Phosphodiesterase 3A and Phosphodiesterase 3B; assay type: protein assay
Method in brief: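 PDE3A and PDE3B expressed in E. coli BL21 (DE3) pLysS after IPTG induction, ammonium sulfate precipitated, partially purified on DEAE Sepharose. Activity measured by [3H]cAMP SPA assay in 50 mM Tris pH 7.5, 8.3 mM MgCl2, 1.7 mM EGTA, 10 nM [3H]cAMP, room temperature, 2–15 min. IC50s on each isoform are means of two or more experiments.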

[4] = system: Rattus norvegicus; test: Area under curve was determined in rat after oral administration at a concentration 1 mg/kg; assay type: ADME, organism-based; set-up: dose 1 mg/kg, route oral; details: in vivo
Method in brief: (§2)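 Rats dosed orally at 1.0 mg/kg. Blood levels were measured, and AUC was normalized and compared with iv exposure to give oral bioavailability.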

[5] = system: Rattus norvegicus; test: Maximal blood pressure decrease in rats at 0.02 mg/kg dose for 60 min; assay type: functional
Method in brief: (§3)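 Anesthetized rats given increasing intravenous doses (0.01–0.1 mg/kg). Mean arterial pressure recorded from 5 min to 60 min post-dose; decrease expressed as percentage.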

[6] = system: Rattus norvegicus; test: In vivo plasma glycerol increase in anesthetized rat at 1 mg/kg iv dose for 60 min; assay type: functional; details: 1 h
Method in brief: (§4)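 Anesthetized rats given compound by intravenous infusion (1.0 mg/kg). Plasma glycerol increase over vehicle followed over a 90 min period, with a reading at 60 min taken as an index of lipolysis.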

[7] = system: Rattus norvegicus; test: Increased metabolic rate in male rats for 8-h period after 3 mg/kg dose; assay type: functional
Method in brief: (§5)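 Male rats dosed orally at 1, 3 and 10 mg/kg. Metabolic rate monitored over 8 h post-dose and expressed as percentage increase in thermogenesis over the pre-dose rate.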

[8] = Half life in rat after intravenous administration at a concentration 0.5 mg/kg; assay type: ADME, organism-based; set-up: dose 0.5 mg/kg, route intravenous; details: in vivo
Method in brief: (§6)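 Rat pharmacokinetics after a 0.5 mg/kg intravenous dose; half-life and clearance derived from blood levels.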

[9] = system: Rattus norvegicus; test: In vivo plasma glycerol increase in anesthetized rat at 1 mg/kg iv dose for 90 min; assay type: functional; details: 1 h, in the assay text read “60 min” for “90 min”; method in brief: as §4
[10] = system: Rattus norvegicus; test: Maximal blood pressure decrease in rats at 0.1 mg/kg dose for 60 min; assay type: functional; method in brief: as §3
[11] = Oral bioavailability was determined in rat after oral administration at a concentration 1 mg/kg; assay type: ADME, organism-based; details: in vivo; method in brief: as §2
[12] = system: Rattus norvegicus; test: Increased metabolic rate in male rats for 8-h period after 10 mg/kg dose; assay type: functional; method in brief: as §5
[13] = Plasma clearance in rat after intravenous administration at a concentration 0.5 mg/kg; assay type: ADME, organism-based; set-up: dose 0.5 mg/kg, route intravenous; method in brief: as §6

Chain of cGMP-inhibited 3',5'-cyclic phosphodiesterase 3B (Q13370 whole entry): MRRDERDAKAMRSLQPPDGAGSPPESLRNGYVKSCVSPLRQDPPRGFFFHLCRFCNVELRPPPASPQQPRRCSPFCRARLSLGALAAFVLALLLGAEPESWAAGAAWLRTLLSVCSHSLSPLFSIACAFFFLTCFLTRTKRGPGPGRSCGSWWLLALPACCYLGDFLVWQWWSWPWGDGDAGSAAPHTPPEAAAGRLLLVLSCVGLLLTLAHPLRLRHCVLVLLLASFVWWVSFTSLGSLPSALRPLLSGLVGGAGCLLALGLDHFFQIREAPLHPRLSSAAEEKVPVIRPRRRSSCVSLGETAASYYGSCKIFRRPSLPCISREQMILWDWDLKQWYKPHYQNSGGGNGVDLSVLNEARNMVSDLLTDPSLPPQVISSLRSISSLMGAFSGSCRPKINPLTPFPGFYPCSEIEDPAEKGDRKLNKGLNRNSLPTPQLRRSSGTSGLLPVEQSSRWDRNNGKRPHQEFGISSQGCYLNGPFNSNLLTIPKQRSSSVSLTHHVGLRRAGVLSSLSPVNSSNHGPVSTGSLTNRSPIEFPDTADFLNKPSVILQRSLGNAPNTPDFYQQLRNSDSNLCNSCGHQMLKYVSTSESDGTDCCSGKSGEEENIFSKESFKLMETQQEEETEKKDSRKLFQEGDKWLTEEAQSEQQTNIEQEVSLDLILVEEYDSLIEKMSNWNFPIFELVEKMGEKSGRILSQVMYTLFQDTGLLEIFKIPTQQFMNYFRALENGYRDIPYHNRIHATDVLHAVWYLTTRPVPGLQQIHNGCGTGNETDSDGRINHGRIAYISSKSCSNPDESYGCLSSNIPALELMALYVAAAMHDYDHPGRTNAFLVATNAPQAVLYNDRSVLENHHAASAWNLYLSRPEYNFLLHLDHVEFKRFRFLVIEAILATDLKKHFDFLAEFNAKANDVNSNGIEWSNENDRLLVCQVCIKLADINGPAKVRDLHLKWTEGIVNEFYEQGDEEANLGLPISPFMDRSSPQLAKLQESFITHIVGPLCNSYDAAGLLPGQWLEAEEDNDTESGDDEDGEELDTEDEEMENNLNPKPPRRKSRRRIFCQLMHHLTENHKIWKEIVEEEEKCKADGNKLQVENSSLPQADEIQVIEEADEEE
Chain of cGMP-inhibited 3',5'-cyclic phosphodiesterase 3A (Q14432 whole entry): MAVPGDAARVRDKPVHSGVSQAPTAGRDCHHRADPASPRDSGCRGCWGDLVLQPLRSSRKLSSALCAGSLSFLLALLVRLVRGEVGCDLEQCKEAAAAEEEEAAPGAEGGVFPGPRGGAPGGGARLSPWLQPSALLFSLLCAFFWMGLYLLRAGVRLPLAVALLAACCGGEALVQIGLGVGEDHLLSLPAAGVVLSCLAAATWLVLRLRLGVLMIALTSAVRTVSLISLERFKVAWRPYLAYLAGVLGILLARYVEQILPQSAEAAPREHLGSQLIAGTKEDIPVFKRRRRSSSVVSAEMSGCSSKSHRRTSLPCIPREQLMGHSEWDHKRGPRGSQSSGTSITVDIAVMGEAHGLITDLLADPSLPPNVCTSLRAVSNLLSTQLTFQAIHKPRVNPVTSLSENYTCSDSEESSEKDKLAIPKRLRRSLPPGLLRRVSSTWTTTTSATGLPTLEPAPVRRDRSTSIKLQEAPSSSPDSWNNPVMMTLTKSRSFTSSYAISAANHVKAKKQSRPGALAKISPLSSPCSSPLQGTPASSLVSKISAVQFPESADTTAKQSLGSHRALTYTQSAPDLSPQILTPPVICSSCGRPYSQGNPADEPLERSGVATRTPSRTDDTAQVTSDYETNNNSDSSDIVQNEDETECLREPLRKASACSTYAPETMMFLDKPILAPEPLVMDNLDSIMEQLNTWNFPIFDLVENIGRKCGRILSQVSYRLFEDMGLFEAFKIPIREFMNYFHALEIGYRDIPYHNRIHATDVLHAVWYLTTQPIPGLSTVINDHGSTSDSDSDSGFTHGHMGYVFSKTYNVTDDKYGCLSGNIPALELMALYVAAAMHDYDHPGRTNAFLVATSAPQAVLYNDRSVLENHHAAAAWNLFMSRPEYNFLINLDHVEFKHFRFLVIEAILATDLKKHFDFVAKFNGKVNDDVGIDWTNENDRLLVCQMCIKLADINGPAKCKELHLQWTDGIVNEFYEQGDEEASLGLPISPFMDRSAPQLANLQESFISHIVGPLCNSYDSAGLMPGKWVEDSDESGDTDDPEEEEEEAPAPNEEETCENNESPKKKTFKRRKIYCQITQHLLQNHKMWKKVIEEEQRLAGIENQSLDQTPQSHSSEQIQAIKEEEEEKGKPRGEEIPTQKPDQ

Row | Structure (SMILES) | pIC50 [1] | pIC50 [2] | further results
1 | CC1(C)C(=O)NN=C1c1ccc(NC2=C(Cc3ccccc3Cl)C(=O)CCC2)cc1Cl | 8.20 | 7.11 | 
2 | CN(C(=O)CCCOc1ccc2[nH]c(=O)ccc2c1)C1CCCCC1 [CILOSTAMIDE] | 7.74 |  | 
3 | CC1(C)C(=O)NN=C1c1ccc(NC2=C(Cc3cccc(C#N)c3)C(=O)CCC2)cc1F | 8.49 | 7.16 | 
4 | CC1(C)C(=O)NN=C1c1ccc(NC2=C(Cc3ccccc3F)C(=O)CCC2)cc1F | 8.96 | 7.80 | 
5 | CC1CC(=O)NN=C1c1ccc(/N=C2\CCCC(O)=C2Cc2ccccc2)c(F)c1 (stereo not drawn) | 9.59 | 8.92 | 
6 | CC1CC(=O)NN=C1c1ccc(NC2=C(Cc3ccccc3)C(=O)CCC2)cc1Cl (stereo not drawn) | 8.32 | 7.34 | 
7 | Cc1cc(NC2=C(Cc3ccccc3)C(=O)CCC2)ccc1C1=NNC(=O)C1(C)C | 8.32 | 7.42 | 
8 | CC1CC(=O)NN=C1c1ccc(NC2=C(Cc3ccccc3)C(=O)CCC2)cc1F (stereo not drawn) | 9.62 | 8.80 | 
9 | CC1(C)C(=O)NN=C1c1ccc(NC2=C(Cc3ccccc3)C(=O)CCC2)cc1 | 8.00 | 7.28 | 
10 | CC1CC(=O)NN=C1c1ccc(NC2=C(Cc3cccc([N+](=O)[O-])c3)C(=O)CCC2)cc1 (stereo not drawn) | 9.03 | 8.51 | 
11 | CC1(C)C(=O)NN=C1c1ccc(/N=C2\CCCC(O)=C2Cc2cccc(C#N)c2)c(F)c1F | 9.48 | 8.12 | Selectivity [3]: 23
12 | CC1(C)C(=O)NN=C1c1ccc(NC2=C(Cc3c(Cl)cccc3Cl)C(=O)CCC2)cc1F | 9.89 | 8.66 | 
13 | COc1ccc(CC2=C(Nc3ccc(C4=NNC(=O)CC4C)cc3)CCCC2=O)cc1 (stereo not drawn) | 9.15 | 8.64 | 
14 | CCc1cc(NC2=C(Cc3ccccc3)C(=O)CCC2)ccc1C1=NNC(=O)CC1C (stereo not drawn) | 7.68 | 7.00 | 
15 | CC1CC(=O)NN=C1c1ccc(NC(=O)OCc2ccccc2)cc1 (stereo not drawn) | 9.00 | 8.54 | 
16 | CC1CC(=O)NN=C1c1ccc(NC2=C(Cc3cccc(I)c3)C(=O)CCC2)cc1 (stereo not drawn) | 9.96 | 9.48 | 
17 | Cc1cc(NC2=C(Cc3cccc(C#N)c3)C(=O)CCC2)ccc1C1=NNC(=O)C1(C)C | 8.00 | 6.89 | 
18 | C[C@@H]1CC(=O)NN=C1c1ccc(NC2=C(Cc3ccccc3)C(=O)CCC2)cc1 | 9.72 | 8.89 | AUC [4]: 3.6 µM·h; Max decrease [5]: 20%; ED50 [6]: 0.6 mg/kg; Metabolic rate [7]: 14%; half-life [8]: 1 h; ED50 [9]: 0.6 mg/kg; Max decrease [10]: 40%; bioavailability [11]: 61%; Metabolic rate [12]: 21%; clearance [13]: 6.8 mL/min/kg

Row | Structure (SMILES) | pIC50 [1] | pIC50 [2] | further results
19 | CC1CC(=O)NN=C1c1ccc(NC2=C(Cc3cccc(F)c3)C(=O)CCC2)cc1 (stereo not drawn) | 9.15 | 8.55 | 
20 | CC1CC(=O)NN=C1c1cc(F)c(NC2=C(Cc3ccccc3)C(=O)CCC2)cc1F (stereo not drawn) | 9.21 | 8.80 | 
21 | CC1=C(Nc2ccc(C3=NNC(=O)C[C@H]3C)cc2)CCCC1=O | 8.06 | 7.36 | 
22 | CC1CC(=O)NN=C1c1ccc(NC2=C(Cc3ccc([N+](=O)[O-])cc3)C(=O)CCC2)cc1 (stereo not drawn) | 8.26 | 7.62 | 
23 | CC(=O)Nc1ccc(C2=NNC(=O)C[C@H]2C)cc1 | 7.43 | 7.02 | 
24 | CC1(C)C(=O)NN=C1c1ccc(NC2=C(Cc3ccccc3)C(=O)CCC2)cc1F | 8.60 | 7.70 | 
25 | C[C@@H]1CC(=O)NN=C1c1ccc(NC(=O)c2ccccc2C(F)(F)F)cc1 | 8.30 | 7.82 | 
26 | CC1(C)C(=O)NN=C1c1ccc(NC2=C(Cc3cccc([N+](=O)[O-])c3)C(=O)CCC2)cc1F | 8.35 | 6.82 | Selectivity [3]: 33
27 | CC1CC(=O)NN=C1c1ccc(NC2=C(Cc3cccc(Br)c3)C(=O)CCC2)cc1 (stereo not drawn) | 9.52 | 9.03 | 
28 | Cc1cc(C2=NNC(=O)CC2C)ccc1/N=C1\CCCC(O)=C1Cc1ccccc1 (stereo not drawn) | 9.21 | 8.43 | 
29 | CC1(C)C(=O)NN=C1c1ccc(NC2=C(Cc3ccccc3Cl)C(=O)CCC2)cc1F | 9.28 | 8.14 | 
30 | COc1ccccc1CC1=C(Nc2ccc(C3=NNC(=O)CC3C)cc2)CCCC1=O (stereo not drawn) | 9.89 | 9.41 | 
31 | CC1CC(=O)NN=C1c1ccc(NC2=C(Cc3ccccc3C(F)(F)F)C(=O)CCC2)cc1 (stereo not drawn) | 9.46 | 9.08 | 
32 | CC1(C)C(=O)NN=C1c1ccc(NC2=C(Cc3cccc(F)c3)C(=O)CCC2)cc1F | 8.25 | 7.37 | 
33 | CCOC(=O)Nc1ccc(C2=NNC(=O)C[C@H]2C)cc1 | 8.07 | 7.62 | 
34 | CC1(C)C(=O)NN=C1c1ccc(NC2=C(Cc3ccc(F)cc3)C(=O)CCC2)cc1F | 8.51 | 7.20 | 
35 | Cc1cc(NC2=C(Cc3ccccc3)C(=O)CCC2)ccc1C1=NNC(=O)CC1C (stereo not drawn) | 8.59 | 7.66 | 
36 | CC1(C)C(=O)NN=C1c1ccc(NC2=C(Cc3cccc([N+](=O)[O-])c3)C(=O)CCC2)cc1Cl | 7.52 | 6.26 | 
